According to ChEMBL document CHEMBL4020827, “Targeting Multiple Effector Pathways in Pancreatic Ductal Adenocarcinoma with a G-Quadruplex-Binding Small Molecule” (J Med Chem, 2018):

Assays:
PANC-1 [1] = assay: Effect on MAPK11 gene expression in human PANC1 cells at 400 nM after 24 hrs by RNA sequence analysis relative to control; format: functional
PANC-1 [2] = assay: Effect on AKT1 gene expression in human PANC1 cells at 400 nM after 24 hrs by RNA sequence analysis relative to control; format: functional
Summary of the method: (§1)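 PANC-1 (0.35 x 10^6) or MIA PaCa-2 (1.5 x 10^6) cells seeded overnight in 60 mm plates, then exposed to 400 nM compound for 6 or 24 h; untreated cells as controls. Cells were mycoplasma-free and STR-certified. Differential expression by RNA-seq, called at FDR < 0.1.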

MIA PaCa-2 [3] = assay: Effect on PRKCZ gene expression in human MIAPaCa2 cells at 400 nM after 24 hrs by RNA sequence analysis relative to control; format: functional
PANC-1 [4] = assay: Effect on SHANK2 gene expression in human PANC1 cells at 400 nM after 24 hrs by RNA sequence analysis relative to control; format: functional
Summary of the method: (§2)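 RNA-seq: cells seeded overnight in 60 mm plates (PANC-1 0.35 x 10^6, MIA PaCa-2 1.5 x 10^6 cells/well), then exposed to 400 nM compound for 6 or 24 h against untreated controls. Cell lines mycoplasma-free by RNA-capture ELISA and STR-profiled. Differentially expressed genes called at FDR < 0.1.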

MIA PaCa-2 [5] = assay: Antitumor activity against human MIAPaCa2 cells xenografted in CD-1 nude mouse assessed as tumor growth inhibition administered twice weekly for 4 weeks; format: functional, cell-based
Summary of the method: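 Female CD-1 nude mice (2-3 months, 20−25 g) given 5 x 10^6 MIA PaCa-2 cells s.c. in right flank in RPMI + Matrigel; dosing began once tumors were established (~13 days, mean 0.05 cm3). Groups of eight received IV doses in saline, twice weekly for 28 days (8 doses), against a saline group. Tumors measured by calliper (length × width × height × π/6) every 3−4 days, to day 62; Student's t test.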

PANC-1 [6] = assay: Effect on RPTOR gene expression in human PANC1 cells at 400 nM after 6 hrs by RNA sequence analysis relative to control; format: functional; summary of the method: as §2
MIA PaCa-2 [7] = assay: Effect on GLI1 gene expression in human MIAPaCa2 cells at 400 nM after 24 hrs by RNA sequence analysis relative to control; format: functional; summary of the method: as §1
PANC-1 [8] = assay: Effect on SHC2 gene expression in human PANC1 cells at 400 nM after 6 hrs by RNA sequence analysis relative to control; format: functional; summary of the method: as §2
MIA PaCa-2 [9] = assay: Effect on PRDM16 gene expression in human MIAPaCa2 cells at 400 nM after 6 hrs by RNA sequence analysis relative to control; format: functional
MIA PaCa-2 [10] = assay: Effect on TEAD4 gene expression in human MIAPaCa2 cells at 400 nM after 24 hrs by RNA sequence analysis relative to control; format: functional; summary of the method: as §2
PANC-1 [11] = assay: Effect on PLXNA1 gene expression in human PANC1 cells at 400 nM after 6 hrs by RNA sequence analysis relative to control; format: functional
MIA PaCa-2 [12] = assay: Effect on PIK3R2 gene expression in human MIAPaCa2 cells at 400 nM after 24 hrs by RNA sequence analysis relative to control; format: functional
PANC-1 [13] = assay: Effect on MAPK9 gene expression in human PANC1 cells at 400 nM after 6 hrs by RNA sequence analysis relative to control; format: functional
MIA PaCa-2 [14] = assay: Effect on SHANK2 gene expression in human MIAPaCa2 cells at 400 nM after 24 hrs by RNA sequence analysis relative to control; format: functional; summary of the method: as §2
MIA PaCa-2 [15] = assay: Effect on GLI1 gene expression in human MIAPaCa2 cells at 400 nM after 6 hrs by RNA sequence analysis relative to control; format: functional; summary of the method: as §1
PANC-1 [16] = assay: Effect on CTBP1 gene expression in human PANC1 cells at 400 nM after 6 hrs by RNA sequence analysis relative to control; format: functional; summary of the method: as §1
MIA PaCa-2 [17] = assay: Effect on IGF2 gene expression in human MIAPaCa2 cells at 400 nM after 24 hrs by RNA sequence analysis relative to control; format: functional; summary of the method: as §1
MIA PaCa-2 [18] = assay: Effect on ULK1 gene expression in human MIAPaCa2 cells at 400 nM after 6 hrs by RNA sequence analysis relative to control; format: functional; summary of the method: as §2
PANC-1 [19] = assay: Effect on GLI4 gene expression in human PANC1 cells at 400 nM after 24 hrs by RNA sequence analysis relative to control; format: functional; summary of the method: as §1
[20] = Binding affinity to 5'-FAM/3'-TAMRA labeled KRAS21 promoter G-quadruplex DNA (unknown origin) assessed as change in melting temperature at 1 uM by FRET assay
Summary of the method: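 FRET melting of FAM/TAMRA dual-labelled promoter G4 oligonucleotides, 400 nM, annealed at 95 °C for 10 min in 60 mM potassium cacodylate (pH 7.4) then cooled to RT. Ligand at 1 μM in solution with 50 mM K+. Fluorescence (ex 450–495, em 515–545 nm) read every 0.5 °C over 30–100 °C with a 30 sec hold per step. ΔTm from curve fitting; triplicate measurements.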

MIA PaCa-2 [21] = assay: Effect on TP73 gene expression in human MIAPaCa2 cells at 400 nM after 6 hrs by RNA sequence analysis relative to control; format: functional; summary of the method: as §2
PANC-1 [22] = assay: Effect on CBFA2T3 gene expression in human PANC1 cells at 400 nM after 24 hrs by RNA sequence analysis relative to control; format: functional; summary of the method: as §1
[23] = Selectivity ratio of IC50 for human MCF7 cells to IC50 for human MIAPaCa2 cells; format: functional
PANC-1 [24] = assay: Effect on IGF2 gene expression in human PANC1 cells at 400 nM after 24 hrs by RNA sequence analysis relative to control; format: functional; summary of the method: as §1
PANC-1 [25] = assay: Effect on GLI4 gene expression in human PANC1 cells at 400 nM after 6 hrs by RNA sequence analysis relative to control; format: functional; summary of the method: as §1
PANC-1 [26] = assay: Effect on PAK1 gene expression in human PANC1 cells at 400 nM after 24 hrs by RNA sequence analysis relative to control; format: functional
MIA PaCa-2 [27] = assay: Effect on IGF2 gene expression in human MIAPaCa2 cells at 400 nM after 6 hrs by RNA sequence analysis relative to control; format: functional; summary of the method: as §1
[28] = Binding affinity to 5'-FAM/3'-TAMRA labeled HSP90B promoter G-quadruplex DNA (unknown origin) assessed as change in melting temperature at 1 uM by FRET assay
Summary of the method: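 FRET melting with FAM/TAMRA dual-labelled oligonucleotides at 400 nM, annealed at 95 °C for 10 min in 60 mM potassium cacodylate pH 7.4 and slowly cooled. Ligand final 1 μM; solution contains 50 mM K+. Fluorescence read every 0.5 °C over 30–100 °C with 30 s hold, excitation 450–495 nm and emission 515–545 nm. ΔTm from curve fitting, triplicate measurements.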

MIA PaCa-2 [29] = assay: Effect on PAK1 gene expression in human MIAPaCa2 cells at 400 nM after 6 hrs by RNA sequence analysis relative to control; format: functional
MIA PaCa-2 [30] = assay: Effect on AKT1S1 gene expression in human MIAPaCa2 cells at 400 nM after 24 hrs by RNA sequence analysis relative to control; format: functional; summary of the method: as §1
MIA PaCa-2 [31] = assay: Effect on TEAD3 gene expression in human MIAPaCa2 cells at 400 nM after 24 hrs by RNA sequence analysis relative to control; format: functional; summary of the method: as §2

O=C1c2ccc3c4c(c(NCCN5CCCC5)cc(c24)C(=O)N1CCCN1CCOCC1)C(=O)N(CCCN1CCOCC1)C3=O
log2FC (PANC-1 [1]): -1.6
log2FC (PANC-1 [2]): -1.04
log2FC (MIA PaCa-2 [3]): -2.01
log2FC (PANC-1 [4]): -0.44
TGI (MIA PaCa-2 [5]): Dose-dependent effect
log2FC (PANC-1 [6]): -0.8
log2FC (MIA PaCa-2 [7]): -0.64
log2FC (PANC-1 [8]): -0.52
log2FC (MIA PaCa-2 [9]): -2.73
log2FC (MIA PaCa-2 [10]): -0.31
log2FC (PANC-1 [11]): -0.84
log2FC (MIA PaCa-2 [12]): -1.14
log2FC (PANC-1 [13]): -0.28
log2FC (MIA PaCa-2 [14]): -1.96
log2FC (MIA PaCa-2 [15]): -0.61
log2FC (PANC-1 [16]): -0.66
log2FC (MIA PaCa-2 [17]): 0.72
log2FC (MIA PaCa-2 [18]): 0.03
log2FC (PANC-1 [19]): -1.71
ΔTm [20]: 11 °C
log2FC (MIA PaCa-2 [21]): -2.36
log2FC (PANC-1 [22]): -2.25
Ratio IC50 [23]: >20
log2FC (PANC-1 [24]): -1.53
log2FC (PANC-1 [25]): -1.26
log2FC (PANC-1 [26]): -1.11
log2FC (MIA PaCa-2 [27]): -2.72
ΔTm [28]: 12.7 °C
log2FC (MIA PaCa-2 [29]): -0.59
log2FC (MIA PaCa-2 [30]): -1.09
log2FC (MIA PaCa-2 [31]): -0.66
